Data as given in the EternaBench riboswitch data.

Test system: MS2 coat protein
Test: apparent Kd, MS2 coat protein; higher = weaker binding; RNA-MaP array; FMN 200 µM where present
How it was run: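 In 100 mM Tris-HCl pH 7.5, 80 mM KCl, 4 mM MgCl2, BSA, DTT, yeast tRNA and Tween-20, SNAP-549-labelled MS2 coat protein was titrated from 0.7 or 1.5 nM, doubling to 3 µM, over designs transcribed by stalled E. coli RNA polymerase on Illumina sequencing-chip clusters. This was done first without ligand, then with ligand held constant. After green signal was normalised to red-channel RNA signal and control-cluster median Fmax, the apparent Kd was taken as the median of filtered per-cluster binding-curve fits.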

[1] = designed as: OFF switch for flavin mononucleotide, no ligand
[2] = ligand present: flavin mononucleotide, designed as: OFF switch for flavin mononucleotide
[3] = designed as: ON switch for flavin mononucleotide, no ligand
[4] = ligand present: flavin mononucleotide, designed as: ON switch for flavin mononucleotide

| Sequence | apparent Kd [1] | apparent Kd [2] | apparent Kd [3] | apparent Kd [4] |
| --- | --- | --- | --- | --- |
| AACAUGUCAGGAUAUGCGAAGGCGUCUGACAGACGAGGCUAGCAGAAGGGACAUGAGGAUCACCCAUGUAAAAA | 98.9 nM | 129 nM | – | – |
| AACAUGUGAGGAUAUUAGUUGUACGUCAAUAGACGUAUAAGUGAGAAGGCACAUGAGGAUCACCCAUGUUCCUG | 43.7 nM | 464 nM | – | – |
| AACCACCGCACGGACACGUCGAGUCAGGAUAUACAUGAGGAUCACCCAUGUGAAGGCCGGCUCAUGUAGAAGGGACAGGCGUUG | 11.4 nM | 15.7 nM | – | – |
| AACCGACAUGAGGAUCACCCAUGUCAGGAUAUGGACUGACACCCAAAGGGUGGAGGAACCAGAAGGGACUGGGC | 39.9 nM | 101 nM | – | – |
| AACCUCGGAGGAUAUACCUACCGAUUCACAAGUGUCACAUCACAUGAGGAUCACCCAUGUAGAAGGUCGAGGCG | 30 nM | 97.1 nM | – | – |
| AACGAGCAAGAUUAUUAUGAAUAAACAUGAGGAUCACCCAUGUAGGAUAUGCAGUGGAAUACACUGCAGAAGGACAUAAGCUCG | 7.2 nM | 19 nM | – | – |
| AACGAGCUAGGAUAUGCACGGAAAAGCGUGGUCACUUAUGGACAUGAGGAUCACCCAUGUAGAAGGAGCGACGC | 22.5 nM | 18.9 nM | – | – |
| AACGCAGAAAUCGCAAUACAUGAGGAUCACCCAUGUAGAUCACAGGAUAUGGUCUAGUCAGUGGUCCAGAAGGGUGAUCAGAAC | – | – | 66.4 nM | 38.6 nM |
| AACGGAAUGUAGAAGGGUGACAUGAGGAUCACCCAUGUUCACAUGCGUAUUAAAGUAUGUGAACCACAGGAUAUACUGUCCGUG | – | – | 56.8 nM | 130 nM |
| AACGUCGAAGGAUAUACAUGAGGAUCACCCAUGUGGGACCUGUAGUCUCACCCAUCGUGUAGAAGGUUGAGGCA | 32.2 nM | 29.7 nM | – | – |
| AACUAGCUAGGAUAUACAUGAGGAUCACCCAUGUAAAAAAAAAAAAAAAGAUAUAUAUGUAGAAGGAGCUAGUA | 33.7 nM | 44.9 nM | – | – |
| AACUGACAUGAGGAUCACCCAUGUCAGGAUAUGCUUCAUAAAAUAAAAAUAAAAUGAUGCAGAAGGGACAUGGA | 27.1 nM | 39.6 nM | – | – |
| AACUUGUCAGGAUAUCUUACAUUUGCAUCAUAGUUACCAUUGGAGAAGGGACAUGAGGAUCACCCAUGUUUGGU | 41.3 nM | 39.3 nM | – | – |
| AAGAAACAUGAGGAUCACCCAUGUAAAUUCAAGAGAGGAUAUCGUACAUGGAAGAUUCAACGAGAAGGCUCUAGAA | – | – | 36.5 nM | 18.4 nM |
| AAGAACGCAGGAUAUAUUAAGGGACAAAGAAGGAAGAAUAAACAUGAGGAUCACCCAUGUAGAAGGGCGAAGAA | 60.5 nM | 58 nM | – | – |
| AAGAACUUAGGAUAUACAUGAGGAUCACCCAUGUAGCUUCACUUGGGCCUGAGCCCGUGUAGAAGGAAGAAAAU | 87.9 nM | 59 nM | – | – |
| AAGAAGAACGUAGGAUAUCAAUGAGGAUCACCCUGAGAAGGACGUGAGGACAUGAGGAUCACCCAUGUGGAUCACCCAUGUCAU | 168 nM | 130 nM | – | – |
| AAGAAGGACGCAGGAUAUCCAGGACCUCCCGCAGGAGAAGGGCGAGACAUGUGGAUCACCCAGACAUGAGGAUCACCCAUGUAG | 22.5 nM | 21 nM | – | – |
| AAGAAGUCAGGAUAUGCAUGGCGGGACUUGCGUCGUGGCGUGCAGAAGGGACAUGAGGAUCACCCAUGUAAAGU | 49 nM | 45.4 nM | – | – |

| Sequence | apparent Kd [1] | apparent Kd [2] | apparent Kd [3] | apparent Kd [4] |
| --- | --- | --- | --- | --- |
| AAGAAGUGAGGAUAUGCUGCUCGUCACUUGCGUGAUGAGUAGCAGAAGGCACAUGAGGAUCACCCAUGUAAAGA | 44 nM | 53 nM | – | – |
| AAGACACAUGAGGAUCACCCAUGUUAGGAUAUACGCAUGCAUGCAUGCAUGCAUGCAAGUAGAAGGAACCAUGC | 30.5 nM | 30.6 nM | – | – |
| AAGAGCGAUUCUCCCUUCCUACAUGAGGAUCACCCAUGUACGAGAAGGCGCCGCGUAUACAACGGUGAGGAUAUCGUGCGUUAC | 4.45 nM | 4.98 nM | – | – |
| AAGAGGAAAGCAGGAUAUCUAUAGGCUCCUUAACAUGAGGAUCACCCAUGUAGAGAAGGGCUAAGACCGACUCUUCGGAGUUGG | 8.69 nM | 25.3 nM | – | – |
| AAGAGUACAGGAUAUACAUGAGGAUCACCCAUGUGAAAAUUAAGUGGCGUACCACAAAGUAGAAGGGUACUGGA | 22.4 nM | 50.8 nM | – | – |
| AAGAGUAGAGGAUAUACAUGAGGAUCACCCAUGUAAUCCGGAUAAGGAAGCAUGUCGUGUAGAAGGCUGCAUGA | 15.2 nM | 12.4 nM | – | – |
| AAGCACGAAGAUUAUUAUGAAUAAACAUGAGGAUCACCCAUGUAGGAUAUCGACUCGAAUAGAGUCGAGAAGGACAUAACGUGC | 6.85 nM | 20.7 nM | – | – |
| AAGCCCUGAGGAUAUCCCAACUCGCACAUGAGGAUCACCCAUGUCCUUCUCUGGGCUUCGGGAGAAGGCAGGUCUC | 90.3 nM | 305 nM | – | – |
| AAGCGAGGGACAGGAUAUGCGGCAAAACUCGCCGCAGAAGGGUCGACAUGAGGAUCACCCAUGUCCUUACGCUCCAAGUAGAGG | – | – | 213 nM | 359 nM |
| AAGCGAGGGACAGGAUAUGCGGCGAAAUUCUCCGCAGAAGGGUCGACAUGAGGAUCACCCAUGUCCUUACGCUCCAAGUAGAGG | – | – | 324 nM | 467 nM |
| AAGCUGUCAGGAUAUCGUUAAUUUAGUUGUUUGUAUUAGUUCGAGAAGGGACAUGAGGAUCACCCAUGUAUAUA | 37.8 nM | 76.8 nM | – | – |
| AAGGAUAGAGGAUAUACAUAGAUACAGAUUCGUGUAGAACUACAUGAGGAUCACCCAUGUAGAAGGCUAUCCUA | 16.8 nM | 46 nM | – | – |
| AAGGAUAGAGGAUAUACAUAGAUACAGAUUCGUGUAGUCCUACAUGAGGAUCACCCAUGUAGAAGGCUAUCCUA | 11.8 nM | 22.9 nM | – | – |
| AAGGAUCGAGGAUAUACAUAGAUACAGAUACAUGUAGACCUACAUGAGGAUCACCCAUGUAGAAGGCGAUCAUA | 18.8 nM | 33.7 nM | – | – |
| AAGGCACCUGAGAAGGGUACAUGAGGAUCACCCAUGUGGCUAUUUGUGCGUCGUUGACCAAGUGUACAGGAUAUUAGGGAACGU | 98 nM | 32.4 nM | – | – |
| AAGGUGUAAGGAUAUGCUGCUCGUCACUUGCGUGAUGAGUAGCAGAAGGUACAUGAGGAUCACCCAUGUAAAAA | 27.9 nM | 34.6 nM | – | – |
| AAGUACCGGUGAGGAUAUUUUUAAUAGAACUUUAUGAUAUACAUGAGGAUCACCCAUGUUACUUUAAAGAAGGCAUCGGAUAAA | 18.3 nM | 14.6 nM | – | – |
| AAGUAGAUCCGAGGAUAUACAUUGCGGAAACGCAACAUGAGGAUCACCCAUGUAGAAGGCGGAUCUACAGGUACUAAAGUACCA | 10 nM | 17 nM | – | – |
| AAGUAGGGAGGAUAUACAUGGAUAUACAUUCAUGUGGACCUACAUGAGGAUCACCCAUGUAGAAGGCCCUAAUA | 37.1 nM | 43.5 nM | – | – |

| Sequence | apparent Kd [1] | apparent Kd [2] | apparent Kd [3] | apparent Kd [4] |
| --- | --- | --- | --- | --- |
| AAGUAGGUAGGAUAUACAUGGAUAUACAUUCAUGUGGACCUACAUGAGGAUCACCCAUGUAGAAGGACCUACUA | 36.9 nM | 79.1 nM | – | – |
| AAGUCACAUGAGGAUCACCCAUGUCGUAAACGAUGAGGAUAUAGGAAAAAAAAAAAAAAACUAGAAGGUAUAACAA | – | – | 69.3 nM | 69.1 nM |
| AAGUCACAUGAGGAUCACCCAUGUCGUAAACGAUGAGGAUAUAGGAACGAAAGAAAAAAACUAGAAGGUAUAACAA | – | – | 52.2 nM | 52 nM |
| AAGUCUGGACGAGGAUAUCAGUUGUAUCUGGCGUCAACAUGAGGAUCACCCAUGUUGCUAUAGGGUGAGAAGGCGUUUGGGCAA | – | – | 92.6 nM | 22.8 nM |
| AAGUCUGGAUGAGGAUAUCAGCUGUAACUGACGUCGACAUGAGGAUCACCCAUGUUGCUAUAGGGUGAGAAGGCAUUUGGGCAA | – | – | 106 nM | 28.6 nM |
| AAGUGGUUUAUAUAUAUAGAAAUCAGAAGGCGUGACAUGAGGAUCACCCAUGUGUUCAGUCAUGACGAGGAUAUGACUAAUUGU | 69.9 nM | 85.4 nM | – | – |
| AAGUGGUUUAUAUAUAUAGAUAUCAGAAGGCGUGACAUGAGGAUCACCCAUGUGUACUGUCAUGACGAGGAUAUGACUAAUUGU | 24 nM | 19.5 nM | – | – |
| AAGUUGUCAGGAUAUCGUUAAUUUAGUUGUUUGUAUUAGUUCGAGAAGGGACAUGAGGAUCACCCAUGUUUGCA | 26.4 nM | 34 nM | – | – |
| AAGUUUGUACGAGGAUAUCAGUUGUUUCUAAAUUCAACAUGAGGAUCACCCAUGUAACAAUGGAGUGAGAAGGCGUGUGGGCAA | – | – | 740 nM | 554 nM |
| AAUAAACUCACAGGAUAUAGCAGAGGUCGCCUGAACUUACAGGCGACUAUGCUAGAAGGGUGACCACAUGAGGAUCACCCAUGU | – | – | 974 nM | 170 nM |
| AAUAAACUCACAGGAUAUAGCAGAGGUCGCGUAAACUUACAGGCGACGAUGCUAGAAGGGUGACCACAUGAGGAUCACCCAUGU | – | – | 871 nM | 118 nM |
| AAUAACAGAGGAUAUACUAUUUUAUGUGUUUAUUGUUUUAAACAUGAGGAUCACCCAUGUAGAAGGCUGAUUAA | 69.7 nM | 105 nM | – | – |
| AAUAACAGAGGAUAUACUAUUUUAUGUGUUUGUUAUUUUAAACAUGAGGAUCACCCAUGUAGAAGGCUGAUUAA | 42 nM | 44.6 nM | – | – |
| AAUAACAGAGGAUAUACUAUUUUAUGUGUUUGUUGUUUUAAACAUGAGGAUCACCCAUGUAGAAGGCUGAAUAA | 21 nM | 26 nM | – | – |
| AAUAACAGAGGAUAUACUGUUUUAUGUAUUUAUUAUUUUAAACAUGAGGAUCACCCAUGUAGAAGGCUGAUUGA | 33.7 nM | 29.8 nM | – | – |
| AAUAACAGAGGAUAUACUGUUUUAUGUGUUUGUUAUUUUAAACAUGAGGAUCACCCAUGUAGAAGGCUGAGUAA | 27.4 nM | 27 nM | – | – |
| AAUACACAUGAGGAUCACCCAUGUCAGGAUAUGCGGAAUAAGACUUUGGUCGAUAAAUGUAGAAGGGACGUUUA | 34.3 nM | 33.4 nM | – | – |
| AAUACAUGAGGAUCACCCAUGUAAAGUUCAAACAAUAUGAGUGAGGAUAUACUGAGUUAGUUAUGGUAGAAGGCACUGGGUACA | – | – | 23.1 nM | 21.8 nM |
